Assay results published in PubChem BioAssay.
The source made the active and inactive calls.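 How the source made its calls, unless noted: active means viability loss from added drug above about 55%, and viability with drug at most 40%, in both replicates (limit read from the data, passing the limit was not always enough); inconclusive means both conditions met in only one replicate; inactive means neither replicate meets both conditions.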

What was measured:
[1] = reduced viability of SK-BR-3 breast cancer cells – cell-based, 24 h, human, pilot screen (AID 572;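 active means viability at or below 10% of carrier control in both of two separate runs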;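 further: compound exposure lasted between 18 and 24 h rather than exactly 24 h; 100% = carrier-treated control wells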); details: SK-BR-3 viability, CellTiter-Glo luminescence, at 10 µM, stronger effect = lower value
[2] = HUVEC growth inhibition – cell-based, human, primary screen (AID 575;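 active means viability at or below 30% in both replicate assays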;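 further: 100% = median of untreated cell wells with 0.1% DMSO on each plate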); details: HUVEC proliferation, CellTiter-Glo luminescence, 72 h; at 10 µM; stronger effect = lower value
In short: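 Test system – primary HUVEC, no more than 12 passages · Dosing – one dose, 10 µM final, 0.1% DMSO · Times – 72 h treatment at 37 °C · Measured by – ATP-based CellTiter-Glo luminescent read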

[3] = H69AR cell proliferation blockers – human, duplicate replicates, primary screen (AID 580;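 active means viability at or under a set limit in both replicates, limit being median viability minus 3 SD, cut at about 48% in these data, passing the limit was not always enough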;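 further: 100% = mean luminescence of untreated wells and 0% = no signal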); details: H69AR lung tumor cells viability, ATP luminescence, 72 h; at 10 µM; stronger effect = lower value
[4] = MRP1 drug-resistance reversers in H69AR cells – cell-based, doxorubicin co-treatment, pilot screen (AID 601); details: CellTiter-Glo, 72 h, at 10 µM; for differential viability (reversal): stronger effect = higher value
[5] = yeast transport mutant growth inhibition pilot in 384-well plates, post-Golgi transport modulator project (AID 636; in the data active means inhibition above about 31%); details: absorbance 615 nm, about 18 h, stronger effect = higher value
[6] = growth suppression of yeast trafficking mutant, preliminary HTS, modulators of trafficking downstream of Golgi apparatus project, 1536-format plate, OD 615 nm (AID 637; in the data active means inhibition above about 30%); details: yeast transport mutant growth, absorbance 615 nm, 18 h; stronger effect = higher value
[7] = H69AR cells + 2 uM doxorubicin, measured here: viability with 2 uM doxorubicin, stronger effect = lower value
[8] = H69AR cells, compound alone cytotoxicity

| SMILES | viability [1] | viability [2] | viability [3] | differential viability (reversal) ([4]; H69AR cells + 2 uM doxorubicin) | viability [4, 7] [%] | viability [4, 8] [%] | inhibition [5] | inhibition [6] |
| --- | --- | --- | --- | --- | --- | --- | --- | --- |
| CCOc1nc(-c2ccccc2O)nc2ccccc12 | 68% (inactive) | 108% (inactive) | 100% (inactive) | 0.64% (inactive) | 99.5 | 100 | 1.23% (inactive) | 0.55% (inactive) |
| COc1ccccc1NC1=NC(c2ccc(Cl)cc2)N=C(N)N1 (stereo unspecified) | 91% (inactive) | 68.2% (inactive) | 10% (active) | -30.4% (inactive) | 40.5 | 10 | -5.27% (inactive) | 0% (inactive) |
| CN1CCc2c(sc3c2c(=O)n(-c2cccc(Cl)c2)c2nncn32)C1 | 102% (inactive) | 84.5% (inactive) | 95.8% (inactive) | -13.3% (inactive) | 109 | 95.8 | -2.6% (inactive) | -5.41% (inactive) |
| CC(=O)Nc1c(C(=O)O)[nH]c2ccccc12 | 103% (inactive) | 97.9% (inactive) | 104% (inactive) | 3.33% (inactive) | 101 | 104 | -4.46% (inactive) | -8.36% (inactive) |
| CCCNC(=O)NC1C(NC(=O)NCCC)N(C)C(=O)N1C (stereo unspecified) | 86% (inactive) | 104% (inactive) | 105% (inactive) | 14.2% (inactive) | 90.7 | 105 | -1.04% (inactive) | -0.49% (inactive) |
| C[N+](C)(C)CCCCCCCCCC[N+](C)(C)C | 106% (inactive) | 100% (inactive) | 104% (inactive) | 13.9% (inactive) | 90 | 104 | 1.69% (inactive) | -1.5% (inactive) |
| Cc1nn(C)c(C)c1NC(=O)CSc1nc(Cc2ccccc2)nc2c1cnn2-c1ccccc1 | 116% (inactive) | 88% (inactive) | 78.8% (inactive) | 0.07% (inactive) | 78.7 | 78.8 | -2.05% (inactive) | 5.48% (inactive) |
| O=C(NCN1CCCCC1)c1cccnc1 | 134% (inactive) | 102% (inactive) | 106% (inactive) | -0.935% (inactive) | 107 | 106 | -3.9% (inactive) | 6.07% (inactive) |
| CCOc1nc(NCCC2=CCCCC2)nc(N2CCOCC2)n1 | 102% (inactive) | 95.8% (inactive) | 96.7% (inactive) | 14.6% (inactive) | 82.1 | 96.7 | -3.33% (inactive) | 1.64% (inactive) |
| CCCCOc1ccc(C(=O)CCN2CCCCC2)cc1 | 121% (inactive) | 46% (inactive) | 66.1% (inactive) | 24.7% (inactive) | 41.4 | 66.1 | -2.21% (inactive) | 6.17% (inactive) |
| N#CC1=C(N)N(c2ccc(Oc3ccccc3)cc2)C(=O)C1 | 130% (inactive) | 106% (inactive) | 90.2% (inactive) | 8.2% (inactive) | 82 | 90.2 | -5.62% (inactive) | 0.48% (inactive) |
| CC(C)CC1NC(=O)N(CC(=O)N2CCN(S(=O)(=O)c3ccc(Cl)cc3)CC2)C1=O (stereo unspecified) | 97% (inactive) | 91.7% (inactive) | 96.4% (inactive) | -19.2% (inactive) | 116 | 96.4 | 0% (inactive) | 5.83% (inactive) |
| Cc1csc(SCCn2c(N3CCCC3)nc3c2c(=O)[nH]c(=O)n3C)n1 | 94% (inactive) | 105% (inactive) | 100% (inactive) | -4.86% (inactive) | 105 | 100 | -1.49% (inactive) | -2.55% (inactive) |
| CCOC(=O)c1sc2cccc(F)c2c1N | 105% (inactive) | 80.8% (inactive) | 88.1% (inactive) | 5.58% (inactive) | 82.5 | 88.1 | -5.45% (inactive) | 6.07% (inactive) |
| CCOC(=O)C1CCN(C(=O)Nc2ccc3nc(C)c(C)nc3c2)CC1 | 101% (inactive) | 109% (inactive) | 95.5% (inactive) | 15.9% (inactive) | 79.6 | 95.5 | -3.87% (inactive) | -1.09% (inactive) |
| O=C(CSc1ncn[nH]1)NC1CC2CCC1C2 (stereo unspecified) | 94% (inactive) | 103% (inactive) | 98% (inactive) | -22.4% (inactive) | 120 | 98 | -5.34% (inactive) | -1.82% (inactive) |
| CC(C)OC(=O)C1C2C=CC3(CN(Cc4cccs4)C(=O)C13)O2 (stereo unspecified) | 89% (inactive) | 96.7% (inactive) | 90.1% (inactive) | -3.73% (inactive) | 93.8 | 90.1 | -6.44% (inactive) | 2.42% (inactive) |
| Nc1ccc(S(=O)(=O)Nc2ccccn2)cc1 | 143% (inactive) | 102% (inactive) | 91.3% (inactive) | 10.3% (inactive) | 81 | 91.3 | 0.78% (inactive) | -1.17% (inactive) |
| Cn1c(=O)c2c(ncn2CC(O)CO)n(C)c1=O (stereo unspecified) | 117% (inactive) | 92.8% (inactive) | 107% (inactive) | 12.3% (inactive) | 95 | 107 | -5.45% (inactive) | 3% (inactive) |

| SMILES | viability [1] | viability [2] | viability [3] | differential viability (reversal) ([4]; H69AR cells + 2 uM doxorubicin) | viability [4, 7] [%] | viability [4, 8] [%] | inhibition [5] | inhibition [6] |
| --- | --- | --- | --- | --- | --- | --- | --- | --- |
| CCc1n[nH]c2c1C(=O)CC(C)(C)C2 | 73% (inactive) | 106% (inactive) | 89.1% (inactive) | -1.54% (inactive) | 90.6 | 89.1 | 2% (inactive) | 6% (inactive) |
| CN(C)C(=O)CSc1nnc2sc3ccccc3n12 | 71% (inactive) | 105% (inactive) | 89.2% (inactive) | -6.11% (inactive) | 95.3 | 89.2 | -8.63% (inactive) | 1.82% (inactive) |
| O=C(CCn1cccc1)N1CCc2ccccc21 | 104% (inactive) | 83% (inactive) | 101% (inactive) | 13.3% (inactive) | 87.6 | 101 | -2.08% (inactive) | 2.13% (inactive) |
| COc1ccc(OC)c(S(=O)(=O)Nc2ccc(O)c3ccccc23)c1 | 6% (active) | 3.38% (active) | 1.73% (active) | -0.325% (inactive) | 2.06 | 1.73 | -2.5% (inactive) | -5.33% (inactive) |
| CCOC(=O)c1cc2c(=O)n3cccc(C)c3nc2n(CC2CCCO2)c1=NC(C)=O (stereo unspecified) | 94% (inactive) | 109% (inactive) | 81.3% (inactive) | 61.6% (active) | 19.6 | 81.3 | -5.14% (inactive) | 0.91% (inactive) |
| O=C(NCC12CC3CC(C1)CC(CNC(=O)N1CCCC1)(C3)C2)N1CCCC1 | 78% (inactive) | 90.1% (inactive) | 84.8% (inactive) | -4.64% (inactive) | 89.5 | 84.8 | -10.3% (inactive) | 1.77% (inactive) |
| C=COCCNC(=O)Nc1ccc(Cl)c(Cl)c1 | 91% (inactive) | 101% (inactive) | 91.1% (inactive) | -3.01% (inactive) | 94.1 | 91.1 | 2.16% (inactive) | -1.09% (inactive) |
| CCc1c(C)nc2ncnn2c1NCCc1ccc(OC)c(OC)c1 | 64% (inactive) | 103% (inactive) | 80.6% (inactive) | -0.53% (inactive) | 81.1 | 80.6 | -7.03% (inactive) | -0.18% (inactive) |
| Cc1cc(NC(=O)CSc2nc(C3CC3)nc3sc4c(c23)CCC(C)C4)no1 (stereo unspecified) | 90% (inactive) | 108% (inactive) | 102% (inactive) | 15.6% (inactive) | 86.4 | 102 | -5.2% (inactive) | -0.18% (inactive) |
| CC(CCc1ccccc1)NC(=O)C1CCN(S(=O)(=O)c2cnc[nH]2)CC1 (stereo unspecified) | 110% (inactive) | 96.4% (inactive) | 91.3% (inactive) | 10.2% (inactive) | 81.1 | 91.3 | -9.73% (inactive) | -3.45% (inactive) |
| O=c1c2ccccc2c(/C=N/n2cnnc2)c(O)n1-c1ccccc1 | 84% (inactive) | 103% (inactive) | 100% (inactive) | 16.3% (inactive) | 83.9 | 100 | -7.7% (inactive) | -3.09% (inactive) |
| Cc1ccc2nc(C(F)(F)F)c(C#N)c(N)c2c1 | 50% (inactive) | 78.9% (inactive) | 71.3% (inactive) | -43.8% (inactive) | 115 | 71.3 | -4.38% (inactive) | 6.55% (inactive) |
| O=C(CN(c1ccc(F)cc1)S(=O)(=O)c1ccc2c(c1)OCCO2)Nc1cccnc1 | 77% (inactive) | 89.5% (inactive) | 100% (inactive) | -0.85% (inactive) | 101 | 100 | -8.77% (inactive) | -3.82% (inactive) |
| c1cc2c(cc1C1CCCN1)OCCCO2 (stereo unspecified) | 103% (inactive) | 113% (inactive) | 91.6% (inactive) | -7.94% (inactive) | 99.5 | 91.6 | -5.21% (inactive) | 2% (inactive) |
| COc1ccccc1N1CCN(C(=O)CSc2nc3ncnc(N)c3[nH]2)CC1 | 110% (inactive) | 96.6% (inactive) | 92.8% (inactive) | 3.56% (inactive) | 89.3 | 92.8 | -4.29% (inactive) | -1.31% (inactive) |
| CC1CCCCC1NC(=O)COc1ccc(-n2cnnn2)cc1 (stereo unspecified) | 100% (inactive) | 103% (inactive) | 101% (inactive) | -0.38% (inactive) | 101 | 101 | 0% (inactive) | 0.73% (inactive) |
| COC(=O)c1[nH]c2ccc(C)cc2c1NC(=O)CN1CCN(C(=O)c2ccccc2)CC1 | 130% (inactive) | 94% (inactive) | 78.4% (inactive) | 33.4% (inactive) | 44.9 | 78.4 | -4.67% (inactive) | -0.36% (inactive) |
| O=C(CSc1nc2ccccc2o1)N1CCN(C(=O)c2ccco2)CC1 | 117% (inactive) | 102% (inactive) | 94.5% (inactive) | 1.25% (inactive) | 93.3 | 94.5 | -6.67% (inactive) | -1.45% (inactive) |
